The values below come from ChEMBL document CHEMBL3286149, “Synthesis of rigidified eIF4E/eIF4G inhibitor-1 (4EGI-1) mimetic and their in vitro characterization as inhibitors of protein-protein interaction” (J Med Chem, 2014).

The nature of data set [1]: Antiproliferative activity against human CRL2813 cells assessed as inhibition of cell proliferation after 5 days by sulforhodamine B assay. Type of data set: functional, cell-based. As to conditions: CRL2813, 120 h. The method in brief:
(§1)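 Adherent cells (CRL-2351 breast, CRL-2813 melanoma) in 96-well plates kept 5 days with compound at 0.54–20 μM. Fixed in cold 10% TCA at 4 °C overnight, stained 1 h at RT with 0.057% SRB in 1% acetic acid, unbound dye removed with 1% acetic acid, bound dye dissolved in 10 mM Tris pH 10, absorbance read at 510 nm. IC50 reported.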
On the technique in general: In SRB staining, fixed cells bind dye roughly in proportion to their protein.

Data set [2] in a line: Antiproliferative activity against human CRL2351 cells assessed as inhibition of cell proliferation after 5 days by sulforhodamine B assay. Type of data set: functional, cell-based. The following applies: 120 h. Put shortly:
as §1

Data set [3] concerns the target Eukaryotic translation initiation factor 4E (Homo sapiens, UniProt P06730). The data set is described as follows: Displacement of N-alpha-fluorescein tagged eIF4G-derived peptide from GST-DN26-eIF4E (unknown origin) by fluorescence polarization assay.
A short description of data set [4]: Retention time of the compound by RP-HPLC analysis. The format is physicochemical. The method in brief: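 C18 Xbridge column (4.6 mm × 100 mm), 1 mL/min, detection at 254 nm. Mobile phase A 0.1% v/v FA in water, B 0.1% v/v TFA in acetonitrile. Linear gradient usually 0–100% B over 26 min; some runs 50–100% B over 20 min or 30–100% B over 26 min.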

Sequence of Eukaryotic translation initiation factor 4E (P06730 whole entry): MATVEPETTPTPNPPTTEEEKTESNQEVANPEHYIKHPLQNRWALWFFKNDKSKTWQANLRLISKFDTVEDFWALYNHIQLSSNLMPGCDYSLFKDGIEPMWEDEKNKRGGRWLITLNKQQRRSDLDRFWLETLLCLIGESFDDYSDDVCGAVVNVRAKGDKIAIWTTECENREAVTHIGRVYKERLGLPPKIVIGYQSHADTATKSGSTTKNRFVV

On to `O=C(O)/C(Cc1ccccc1[N+](=O)[O-])=N\Nc1nc(-c2ccc(Cl)c(Cl)c2)cs1`, for which the half-inhibitory concentration (IC50) in data set [1] is 15.3 µM; in data set [2], 11.6 µM.

Take `O=C(O)/C(Cc1ccccc1[N+](=O)[O-])=N/Nc1nc2c(s1)CCc1cc(Cl)c(Cl)cc1-2`: the IC50 was 21.5 µM in data set [3], 3.8 µM in data set [1] and 4.1 µM in data set [2]. Moreover, the Retention_time in data set [4] worked out at 8.37 min.

`O=C(O)/C(Cc1ccccc1[N+](=O)[O-])=N\Nc1nc2c(s1)CCc1cc(Cl)c(Cl)cc1-2`: the IC50 in data set [3] was 34 µM; in data set [1] it was 12 µM; in data set [2] it was over 20 µM. This molecule had a Retention_time in data set [4] of 10.79 min.

Turning to `O=C(O)/C(Cc1ccccc1[N+](=O)[O-])=N/Nc1nc2c(s1)CCc1c-2ccc(Cl)c1Cl`, the results for the IC50 in data set [1] and in data set [2] were 3.6 µM and 4.4 µM, respectively. For the same molecule, in data set [4], the Retention_time is given as 8.69 min.

For `O=C(O)/C(Cc1ccccc1[N+](=O)[O-])=N\Nc1nc2c(s1)CCc1c-2ccc(Cl)c1Cl`, the figures for the IC50 in data set [1] and in data set [2] were 10.6 µM and 11.2 µM, respectively. This molecule also had a Retention_time in data set [4] of 11.39 min.

For `O=C(O)/C(Cc1ccccc1[N+](=O)[O-])=N/Nc1nc2c(s1)COc1c-2ccc(Cl)c1Cl`, the half-maximal inhibitory concentration (IC50) came to 5.8 µM in data set [1] and 16.6 µM in data set [2]. The Retention_time in data set [4] is listed as 11.6 min.

As to `O=C(O)/C(Cc1ccccc1[N+](=O)[O-])=N\Nc1nc2c(s1)COc1c-2ccc(Cl)c1Cl`, the IC50 in data set [1] is 12.3 µM; in data set [2], over 20 µM. Further, the Retention_time in data set [4] was 13.6 min.

Turning to `O=C(O)/C(Cc1ccccc1[N+](=O)[O-])=N/Nc1nc2c(s1)COc1cc(Cl)c(Cl)cc1-2`, the values for the IC50 in data set [1] and in data set [2] were 3.1 µM and 5.2 µM, respectively. In addition, in data set [4], the Retention_time turned out to be 12.77 min.

Take `O=C(O)/C(Cc1ccccc1[N+](=O)[O-])=N\Nc1nc2c(s1)COc1cc(Cl)c(Cl)cc1-2`: the IC50 in data set [1] came out at 8.7 µM; in data set [2], 15.4 µM. The same molecule yielded a Retention_time in data set [4] of 14.74 min.

Regarding `O=C(O)/C(Cc1ccccc1[N+](=O)[O-])=N/Nc1nc2c(s1)CSc1cc(Cl)c(Cl)cc1-2`, the IC50 amounted to 5.1 µM in data set [1] and 17.6 µM in data set [2]. Moreover, the Retention_time in data set [4] is reported as 10.33 min.

As to `O=C(O)/C(Cc1ccccc1[N+](=O)[O-])=N\Nc1nc2c(s1)CSc1cc(Cl)c(Cl)cc1-2`, the IC50 in data set [1] stood at 10.5 µM; in data set [2], 17.7 µM. In data set [4], this molecule registered a Retention_time of 13.33 min.

On to `O=C(O)/C(Cc1ccccc1[N+](=O)[O-])=N/Nc1nc2c(s1)CSc1c-2ccc(Cl)c1Cl`, for which the 50% inhibitory concentration (IC50) in data set [1] is 4.5 µM; in data set [2], 9.1 µM. For the same molecule, the Retention_time in data set [4] is listed as 15.66 min.

Regarding `O=C(O)/C(Cc1ccccc1[N+](=O)[O-])=N\Nc1nc2c(s1)CSc1c-2ccc(Cl)c1Cl`, the half-maximal inhibitory concentration (IC50) in data set [1] is 7 µM; in data set [2], 16.7 µM. The Retention_time in data set [4] came out at 18.23 min.

As for `O=C(O)/C(Cc1ccccc1[N+](=O)[O-])=N/Nc1nc2c(s1)C[S+]([O-])c1cc(Cl)c(Cl)cc1-2` (stereo not drawn), the IC50 in data set [1] is 7.5 µM; in data set [2], over 20 µM. The Retention_time in data set [4] is given as 9.82 min.

On to `O=C(O)/C(Cc1ccccc1[N+](=O)[O-])=N\Nc1nc2c(s1)C[S+]([O-])c1cc(Cl)c(Cl)cc1-2` (stereo not drawn), for which the figures for the IC50 in data set [1] and in data set [2] were 4.1 µM and 10.3 µM, respectively. In data set [4], the Retention_time is 10.38 min.

Turning to `O=C(O)/C(Cc1ccccc1[N+](=O)[O-])=N/Nc1nc2c(s1)C[S+]([O-])c1c-2ccc(Cl)c1Cl` (stereo not drawn), the values for the IC50 in data set [1] and in data set [2] were 11.2 µM and over 20 µM, respectively. Also, in data set [4], the Retention_time is 8.74 min.

Consider `O=C(O)/C(Cc1ccccc1[N+](=O)[O-])=N\Nc1nc2c(s1)C[S+]([O-])c1c-2ccc(Cl)c1Cl` (stereo not drawn), for which the figures for the half-inhibitory concentration (IC50) in data set [1] and in data set [2] were 11.4 µM and 19.8 µM, respectively. In addition, in data set [4], the Retention_time was found to be 10.12 min.

Regarding `O=C(O)/C(Cc1ccccc1[N+](=O)[O-])=N/Nc1nc2c(s1)CS(=O)(=O)c1c-2ccc(Cl)c1Cl`, the Retention_time in data set [4] was 12.41 min.

For the molecule `O=C(O)/C(Cc1ccccc1[N+](=O)[O-])=N\Nc1nc2c(s1)CS(=O)(=O)c1c-2ccc(Cl)c1Cl`, in data set [4], the Retention_time amounted to 13.63 min.

`O=C(O)/C(Cc1ccccc1[N+](=O)[O-])=N/Nc1nc2c(s1)CS(=O)(=O)c1cc(Cl)c(Cl)cc1-2` gave a Retention_time in data set [4] of 11.48 min.

`O=C(O)/C(Cc1ccccc1[N+](=O)[O-])=N\Nc1nc2c(s1)CS(=O)(=O)c1cc(Cl)c(Cl)cc1-2` had a Retention_time in data set [4] of 12.41 min.

As to `COc1cc2c(cc1OC)-c1nc(N/N=C(\Cc3ccccc3[N+](=O)[O-])C(=O)O)sc1CC2`, the half-inhibitory concentration (IC50) was 12.1 µM in data set [1] and over 20 µM in data set [2]. This molecule showed a Retention_time in data set [4] of 10 min.

On to `COc1cc2c(cc1OC)-c1nc(N/N=C(/Cc3ccccc3[N+](=O)[O-])C(=O)O)sc1CC2`, for which the IC50 in data set [1] and in data set [2] was over 20 µM in each case. This molecule also gave a Retention_time in data set [4] of 11.22 min.

As to `COc1ccc2c(c1OC)OCc1sc(N/N=C(\Cc3ccccc3[N+](=O)[O-])C(=O)O)nc1-2`, in data set [1], the concentration for half-maximal inhibition (IC50) is over 20 µM. Further, in data set [4], the Retention_time was 8.78 min.

With `COc1ccc2c(c1OC)OCc1sc(N/N=C(/Cc3ccccc3[N+](=O)[O-])C(=O)O)nc1-2`, the Retention_time in data set [4] came out at 10.38 min.

Take `COc1cc2c(cc1OC)-c1nc(N/N=C(\Cc3ccccc3[N+](=O)[O-])C(=O)O)sc1CO2`: the IC50 in data set [1] was over 20 µM. The Retention_time in data set [4] is listed as 9.07 min.

For `COc1cc2c(cc1OC)-c1nc(N/N=C(/Cc3ccccc3[N+](=O)[O-])C(=O)O)sc1CO2`, in data set [4], the Retention_time is reported as 10.9 min.

What is called IC50 is the concentration that inhibits the measured activity by half.
